Like-named read-outs stand apart in the source and are kept apart here. Marks after values point to notes of the source that are not given here.
Legend:
[1] = type: physicochemical; settings: pH 7.4, 25 °C, I = 0.1 M KCl; for pLa (−log [M]free): [M]total = 10^−6 M, [L]total = 10^−5 M
Summary of the method: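 Protonation constants of the free chelator are first determined by pH potentiometric titration (25 °C, 0.1 M KCl ionic strength), then La³⁺ stability constants (log KLaL) by the same method, all in triplicate. The fifth and sixth protonation constants are not determined over the pH ranges used. Conditional constants and pLa at pH 7.4 are calculated from the protonation and stability constants.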

[2] = cited from earlier work
[3] = cited from earlier work; remark: listed apart in the source
GPC3 = GPC3 (Homo sapiens, UniProt P51654); assay: Bio-layer interferometry; type: binding; settings: BLI, immobilized GPC3 antigen, global fit
HepG2 (GPC3+) xenografts = type: in vivo, athymic nude mice; settings: 100 nCi
[4] = Hydrolytic stability of the -NCS group in pH 9.1 NaHCO3 buffer; type: physicochemical

In the case of `O=C(O)CN1CCN(CC(=O)O)CCN(CC(=O)O)CCN(CC(=O)O)CC1` [H4DOTA, tetraazacyclododecane-1,4,7,10-tetraacetic acid], the “pLa (−log [M]free)” value [1] is given as 16.62, the “log K´La (conditional stability constant)” value (shortened to “log K´La”) [1] is given as 15.67 and the “log KLaHL” value ([2]; 0.1 M KCl) is given as 2.5(2) ^ d. For the same compound, the “log KLaL (La^3+ stability constant)” value ([2]; 0.1 M KCl) was 21.7(1) ^ d, the “log K1 (protonation constant)” value ([3]; 0.1 M KCl) was 11.14^d and the “log K2 (protonation constant)” value ([3]; 0.1 M KCl) was 9.69^d. For the same compound, the “log K3 (protonation constant)” value ([3]; 0.1 M KCl) was 4.84^d and the “log K4 (protonation constant)” value ([3]; 0.1 M KCl) was 3.95^d.

“GC33: glypican-3 (GPC3)-targeting antibody codrituzumab” showed a Kd (GPC3) of 0.042 nM.

In the case of “[^225Ac]Ac-GC33-BZM: ^225Ac-labeled GC33-BZM antibody radioconjugate”, the “tumor uptake compared with ^225Ac[Ac]-GC33-M” value (HepG2 (GPC3+) xenografts; 48 and 96 h) is reported as “effectively indistinguishable” and the tumor uptake (HepG2 (GPC3+) xenografts; 48 and 96 h post-injection) is reported as “clear, specific tumor uptake”.

For `O=C(O)c1cccc(CN2CCOCCOCCN(Cc3cc(N=C=S)cc(C(=O)O)n3)CCOCCOCC2)n1` [H2macropa-NCS], the “t1/2 of -NCS hydrolysis to the amine” value ([4]; buffer, pH 9.1) was 1.25 h and the “time to complete hydrolysis to the amine” value ([4]; pH 9.1 NaHCO3 buffer, room temperature) was “approximately 5 h”.

For `O=C(O)CN(CCN(CC(=O)O)CC(=O)O)CCN(CC(=O)O)CC(=O)O` [H5DTPA, diethylenetriamine pentaacetic acid], the “pLa (−log [M]free)” value [1] is given as 16.22, the “log K´La” value [1] is given as 15.27 and the “log KLaL (La^3+ stability constant)” value ([2]; 0.1 M) is given as 19.48 ^ e. The “log K1 (protonation constant)” value ([3]; 0.1 M) was 10.45^e, the “log K2 (protonation constant)” value ([3]; 0.1 M) was 8.53^e and the “log K3 (protonation constant)” value ([3]; 0.1 M) was 4.28^e. For the same compound, the “log K4 (protonation constant)” value ([3]; 0.1 M) was 2.65^e and the “log K5 (protonation constant)” value ([3]; 0.1 M) was 1.82^e.

In the case of `O=C(O)CN(CCN(CC(=O)O)CC(=O)O)CC(=O)O` [H4EDTA, ethylenediamine tetraacetic acid], the “pLa (−log [M]free)” value [1] is listed as 13.62, the “log K´La” value [1] is listed as 12.67 and the “log KLaHL” value ([2]; 0.1 M) is listed as 2.24 ^ e. The “log KLaL (La^3+ stability constant)” value ([2]; 0.1 M) was 15.46 ^ e, the “log K1 (protonation constant)” value ([3]; 0.1 M) was 10.17^e and the “log K2 (protonation constant)” value ([3]; 0.1 M) was 6.11^e. For the same compound, the “log K3 (protonation constant)” value ([3]; 0.1 M) was 2.68^e, the “log K4 (protonation constant)” value ([3]; 0.1 M) was 2.00^e and the “log K5 (protonation constant)” value ([3]; 0.1 M) was 1.5^e.

For `O=C(O)c1cccc(CN2CCOCCOCCN(Cc3cccc(C(=O)O)n3)CCOCCOCC2)n1` [H2macropa], the “pLa (−log [M]free)” value [1] is given as 15.58, the “log K´La” value [1] is given as 14.63 and the “log KLaHL” value ([2]; 0.1 M KCl) is given as 2.28(3) ^ c. The “log K1 (protonation constant)” value ([3]; 0.1 M KCl) was 7.41(1)^c, the “log K2 (protonation constant)” value ([3]; 0.1 M KCl) was 6.85(1)^c and the “log K3 (protonation constant)” value ([3]; 0.1 M KCl) was 3.32(1)^c. For the same compound, the “log K4 (protonation constant)” value ([3]; 0.1 M KCl) was 2.36(1)^c and the “log K5 (protonation constant)” value ([3]; 0.1 M KCl) was 1.69(1)^c.

“GC33-BZM: H2BZmacropa-NCS conjugate of the antibody GC33” showed a Kd (GPC3) of 0.19 nM.

Reference: publication PMC9362842 (Bioconjugate chemistry, 2022)
